UPR CHOP act – apoptotic UPR (CHOP) activation. activation, % at 10 µM. 330,000 tested, 0.34% active. CHO-CHOP luciferase reporter, luminescence; percent of tunicamycin response over DMSO baseline. AID 449763;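 active = at 10 µM dose, activation of 40% or more, normalized to positive control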;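 note: 100% = tunicamycin at 10 µg/mL and 0% = DMSO alone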
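measured by = luciferase luminescence | assay system = CHO-CHOP cells, stable luciferase reporter of PERK-eIF2a-CHOP signalling | amount = 500 reporter cells seeded per well | timing = 6 h compound exposure at 37 °C after overnight seeding | controls = positive tunicamycin 10 µg/mL, negative DMSO alone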
CHOP inh – inhibitors of CHOP induction in ER stress response. CHO-K1 CHOP-promoter luciferase, tunicamycin-induced, 15-18 h. inhibition, % at 10 µM. 220,000 tested, 3.8% active. AID 2732;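 active = compounds that reduced the stress-induced luciferase reporter signal by more than about 70% of percent inhibition, limit read from the data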;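 note: 0% = tunicamycin plus vehicle and 100% = wells without tunicamycin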
aDG glyco up – increases alpha dystroglycan glycosylation | Pro5-aDG cells, alpha-DG glycosylation AlphaScreen (IIH6); 0% Pro5, 100% B10-LARGE cell signal | activation, % at 10 µM | 360,000 tested, 0.22% active | AID 624168;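 active = activation of at least 8% versus controls, or a plate z-score of at least 8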;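 note: Pro5 are CHO cells carrying HIG-tagged alpha-DG that lacks glycosylation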
GRIN3A LBD mod – modulators (binders) of human NR3A ligand-binding domain; Tm shift relative to glycine control, % at 25 µM; 340,000 tested, 2.5% active; NR3A LBD differential scanning fluorimetry, Tm shift; 0% = protein alone, 100% = glycine-bound protein;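 active = melting temperature shift of at least 10% of the positive control shift, at one fixed dose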
UPR XBP1 act – activators of adaptive arm of unfolded protein response (XBP1). CHO-XBP1 luciferase reporter, IRE1-XBP1 UPR activation, luminescence; percent of tunicamycin response, DMSO as zero. activation, % at 20 µM. 330,000 tested, 0.33% active. AID 463104;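 active = versus positive control, 20 µM dose yields 30% or more activation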;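 note: 100% = tunicamycin at 10 µg/mL and 0% = DMSO only wells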
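Assay system: CHO-XBP1 luciferase reporter cells; Schedule: 6 h treatment, 37 °C; Detection: glow luminescence from Steady-Glo reagent; Benchmarks: high control tunicamycin 10 µg/mL final, low control DMSO vehicle only.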
MPTP inh – permeability transition pore inhibition. isolated mouse mitochondria, Ca2+ swelling absorbance, 30 min. inhibition, % at 10 µM. 360,000 tested, 1.4% active. AID 602449;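 active = inhibition of 50% or more, scaled per plate between neutral and stimulator controls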;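 note: 0% = DMSO wells given calcium and 100% = 1 mM EGTA wells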
Rh123 counter – Rhodamine 123 counter-screen of mitochondrial pore hits. shares compounds with MPTP inh. isolated mitochondria, membrane potential, Rhodamine 123 fluorescence. inhibition, % at 10 µM. 5,000 tested, 78% active. AID 624504; in the data active = inhibition above about 22%;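 note: 0% = DMSO vehicle and 100% = positive control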
MPTP abs DR – MPTP inhibition, dose response swelling confirmation | IC50, µM | shares compounds with MPTP inh | isolated mitochondria swelling, absorbance | 780 tested, 58% active; in the data active = IC50 below about 20 µM
MPTP counter DR – counter-screen for mitochondrial permeability transition pore inhibitors, dose response. AID 651564. 780 tested, 49% active. IC50, µM. shares compounds with MPTP inh. isolated mitochondria counterscreen, fluorescence read-out; in the data active = IC50 below about 80 µM
Numbers without * were called inactive; i = inactive; / = not tested or not shown; ! = a repeat was not active. Compounds with a hit are over-represented: about 5.6% of the library has one in this group of screens.

SMILES	UPR CHOP act	CHOP inh	aDG glyco up	GRIN3A LBD mod	UPR XBP1 act	MPTP inh	Rh123 counter	others
CN(C)S(=O)(=O)c1cccc(CSCc2cccc(S(=O)(=O)N(C)C)c2)c1	5	/	1	-1	-4	79*	88*
CN1CCN(CCc2nc3cc(NC(=O)COc4ccc([N+](=O)[O-])cc4)ccc3n2C)CC1	0	/	0	-3	-2	-3	/
COc1ccc(-c2noc(CNC(=O)Nc3ccc(F)cc3)n2)cc1	0	3	1	-4	0	18	/
CCOC(=O)c1ccc(Oc2cn[nH]c2-c2ccc(O)cc2O)cc1	-2	25	1	29*	0	55*	26*
CNCc1ccccc1Sc1ccc(OC)cc1	0	11	1	0	-3	10	/
O=C(COC(=O)CCC(NC(=O)OCc1ccccc1)C(=O)OCC(=O)Nc1ccccc1)Nc1ccccc1 (stereo unspecified)	3	6	0	-7	2	3	/
Cc1cccc(NC(=S)NC2CCCC2)c1	-2	16	0	-1	-2	0	/
O=C(CSc1nnc(NC(=O)c2ccccc2F)s1)NCc1ccco1	1	/	0	-3	-3	1	/
CCCC1C(c2ccco2)NC(c2ccco2)CC1(C)O (stereo unspecified)	3	-11	0	0	0	78*	4	MPTP abs DR=>100;MPTP counter DR=>80
N#C/C(=N\Nc1ccc(Cl)cc1)C(=O)c1ccsc1	2	31	0	9	0	72*	90*
CCOC(=O)c1ccc(NC(=O)CN(C)S(=O)(=O)c2ccc(OC)cc2)cc1	-1	5	0	2	-2	1	/
Cc1cc(C(=O)CSc2nc3ccccc3c(=O)[nH]2)c(C)n1CC1CCCO1 (stereo unspecified)	2	44	8	-1	1	81*	75*
Cc1cc(C)cc(NC(=O)Nc2ccccc2N2CCCCC2)c1	-1	30	0	2	2	63*	61*
Cc1ccc(F)c(NC(=O)/C(C#N)=C(\O)c2ccc(C(C)(C)C)cc2)c1	0	-3	0	3	2	83*	71*
COC(=O)c1cccc(NC(=O)/C=C/c2ccc([N+](=O)[O-])cc2)c1	5	18	0	-1	1	6	/
O=C(COC(=O)c1cc(Cl)ccc1O)NNC(=O)c1ccccc1F	-1	/	0	2	-2	-1	/
O=S(=O)(Nc1nc(-c2sccc2Cl)cs1)c1cc(Cl)ccc1Cl	1	60	0	14*	-2	78*	51*
CC(C)COC(=O)NCCOC(=O)Nc1cccc(Cl)c1	4	56	2	-1	-1	102*	100*
Cc1ccc(NC(=O)CN2CC(C)SC2=NC2CCCCC2)cc1 (stereo unspecified)	0	/	0	-1	-4	52*!	-12	MPTP abs DR=13*;MPTP counter DR=>80
O=C(Nc1ccc(Cl)cc1)c1ccc(-n2cccn2)c([N+](=O)[O-])c1	5	56	1	23*	2	73*	66*
O=C(CCNC(=O)c1ccccc1)Nc1ccc(Cl)c(S(=O)(=O)N2CCCCC2)c1	3	/	0	-5	-2	0	/
O=C(/C=C/c1cccc([N+](=O)[O-])c1)NCCSCc1ccc(Cl)cc1	-2	32	0	5	-3	51*	64*
Cc1cc(O)c2c(c1O)C(=O)[C@]13C(=C2O)C(=O)[C@@H]2[C@@H](O)[C@H]1[C@@H]1[C@H](O)[C@H]3C(=O)C3=C(O)c4c(O)cc(C)c(O)c4C(=O)[C@]312	24	/	1	-3	4	104*	-34
CCC(Oc1ccccc1)C(=O)Nc1ncc([N+](=O)[O-])s1 (stereo unspecified)	-3	13	0	-9	0	89*	98*
CCN(CC)CCCNC(=O)c1cc(-c2ccc(Cl)c(Cl)c2)on1	2	-11	3	0	-1	79*	-5
SMILES	UPR CHOP act	CHOP inh	aDG glyco up	GRIN3A LBD mod	UPR XBP1 act	MPTP inh	Rh123 counter	others
O=C(c1cc(COc2cccc(C(F)(F)F)c2)on1)N1CCCC1	/	/	0	/	/	1	/
CCCCCCCCCCS(=O)(=O)N/N=C/c1ccc([N+](=O)[O-])cc1	2	-4	0	31*	-1	85*	62*
COc1cc(OC)cc(C(=O)N[C@H](C(=O)Nc2nc(-c3cc(OC)ccc3OC)cs2)C(C)C)c1	0	33	2	-1	1	2	/
COc1cccc(/C=c2\sc3nc(-c4cccs4)nn3c2=O)c1OC	-1	2	0	2	0	4	/
Cc1cccc(OC(=O)NCCOC(=O)N(O)c2ccc(Cl)cc2)c1	-1	28	0	-6	-2	91*	81*
O=C(CC1NCCc2ccccc21)Nc1ccc(Oc2ccccc2)cc1 (stereo unspecified)	0	50	3	-6	1	92*	-17	MPTP abs DR=4.7*;MPTP counter DR=36*
C#CCOCCOCCOCCNc1nc(N2CCN(C(=O)[C@H](CCCCN)n3cc(CN)nn3)CC2)nc(N2CCN(C(=O)[C@H](CCCN=C(N)N)n3cc(C(N)[C@H](C)CC)nn3)CC2)n1 (stereo partly specified)	0	/	0	1	6	84*	-9	MPTP abs DR=i;MPTP counter DR=>80
CC(C)N1CCCC(C)(C(=O)Nc2nccc3ccccc23)C1 (stereo unspecified)	/	/	0	/	/	0	/
CCN(CC)c1ccc(-c2sc(Nc3ccccc3)n[n+]2-c2ccc(F)cc2)cc1	7	/	0	-9	4	61*	102*
S=C(Nc1cccc(Cl)c1)Nc1cccc2cnccc12	/	22	5	3	/	97*	99*
Fc1ccc(NC(=S)N2CCCN(c3ccc(C(F)(F)F)cn3)CC2)c(F)c1	7	53	0	-2	-5	71*	45*
CC(=O)Nc1ccc(C(=O)N2CCCCC2c2cc(C(=O)Nc3cccc(C#N)c3)no2)cc1 (stereo unspecified)	/	/	0	/	/	-2	/
CCCCN(CCCC)c1ncnc2nc[nH]c12	-1	54	0	-1	-1	0	/

Bioassay records deposited in PubChem BioAssay by several laboratories.
